Assay results as given in PMC5756543 (The Journal of Nutritional Biochemistry, 2017).

How the values were obtained:
Caco-2 cells [1] = assay: FA transport and metabolism across differentiated Caco-2 monolayers; format: in vitro ADME, human; conditions: for effect on transepithelial transport of FA (apical to basolateral): vs untreated (abstract, discussion); for effect on FA-sul in apical compartment / increase of FA-glu in basal compartment: n=6, P<.01
How it was run: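 Caco-2 monolayers were pretreated apically with 1 mM SCFA/lactate or mix from day 7 and used at 21–23 days after 30 min HBSS (pH 7.4) equilibration at 37°C; monolayers with TEER <930 Ω cm2 were discarded. Apical 500 µM test compound was applied for 1 h. Apical and basal samples were stabilised with ascorbic acid and spiked with acetic acid (10 mM final) and DMCA internal standard (10 µM final). LC-MS/MS MRM quantified parent and conjugates. Six biological replicates in duplicate; t test.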

Caco-2 cells [2] = assay: HT transport and phase II metabolism across differentiated Caco-2 monolayers; format: in vitro ADME, human; conditions: for rate of appearance of HT conjugate in apical compartment / rate of appearance of HT conjugate in basal compartment: 20 μM HT apical, HT-7-sul as HT-3′-sul equivalents; for decrease of HT-3′-glu 2 formation: acetate: in both compartments; for effect on efflux of HT-7-glu to both compartments: chronic treatment 1 mM 14 days (discussion)
How it was run: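 Caco-2 monolayers on transwells were pretreated apically with 1 mM SCFA/lactate or mix from day 7 to day 21–23. Cells were equilibrated in HBSS (1.8 mM CaCl2, pH 7.4) for 30 min at 37°C, and monolayers below 930 Ω cm2 TEER were discarded. Apical 20 µM test compound was applied for 1 h. Both compartments were sampled with 100 µM ascorbic acid and analysed by LC-MS/MS MRM (daidzein internal standard, matrix-matched calibration). n=6 in duplicate; t test.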

Caco-2 cells [3] = assay: SA transport across differentiated Caco-2 monolayers; format: in vitro ADME, human; conditions: for effect on SA transport / increase of SA in the basolateral compartment: 1 mM 14 days, vs untreated cells; for increase of SA in the basolateral compartment: n=6, P=.003
How it was run: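 Pretreated Caco-2 transwell monolayers (1 mM apical SCFA/lactate or mix from day 7, used at 21–23 days) were equilibrated in HBSS (pH 7.4) for 30 min at 37°C; monolayers under 930 Ω cm2 TEER were excluded. Apical 1 mM MCT substrate was incubated for 30 min. Both compartments were analysed by HPLC-UV at 303 nm, with DMCA internal standard at 326 nm. Six biological replicates in duplicate; t test, P<.01.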

ABCG2 mRNA = assay: ABCG2 gene expression by ddPCR in Caco-2 cells; format: cell-based, human; conditions: vs control; for effect on ABCG2 mRNA: 1 mM 14 days; for decrease of ABCG2 mRNA: 1 mM 14 days (mix 0.25 mM each)
How it was run: (§1)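 Caco-2 cells were seeded on transwells at 6×104 cm−2 and grown 21–23 days. From day 7 the apical medium was FBS-free with 1 mM Na-acetate, -propionate, -butyrate, -lactate or an equimolar mix (0.25 mM each); basal medium had 20% FBS; 0.1% DMSO served as control. RNA (1 µg) was reverse-transcribed. Duplex TaqMan ddPCR used 0.65 ng cDNA per reaction, with target FAM and TBP VIC. Copies/ng cDNA were derived by Poisson analysis. Four biological replicates from two seedings, each with three technical replicates; t test.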

MCT1 protein = MCT1 protein abundance by ProteinSimple WES in Caco-2 cells; format: cell-based, human; conditions: 1 mM 14 days, vs control
MCT4 (SLC16A3) mRNA = assay: MCT4 gene expression by ddPCR in Caco-2 cells; format: cell-based, human; conditions: vs control; for increase of MCT4 mRNA: 1 mM 14 days (mix 0.25 mM each), n=4
How it was run: as §1

MCT1 (SLC16A1) mRNA = assay: MCT1 gene expression by ddPCR in Caco-2 cells; format: cell-based, human; conditions: 1 mM 14 days, vs control
How it was run: as §1

UGT1A protein = UGT1A protein abundance by ProteinSimple WES in Caco-2 cells; format: cell-based, human; conditions: 1 mM 14 days; for decrease of UGT1A protein levels: vs control; for effect on UGT1A protein: vs control (discussion)
ABCG2 protein = ABCG2 protein abundance by ProteinSimple WES in Caco-2 cells; format: cell-based, human; conditions: vs control; for decrease of ABCG2 protein levels: 1 mM 14 days
How it was run: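 Transwell Caco-2 monolayers received 1 mM apical SCFA/lactate or mix (0.25 mM each) from day 7 and were lysed at 21–23 days in Bicine-CHAPS with inhibitors, then BCA-quantified. For capillary WES, 1.5 mg/ml lysate was used with 95°C denaturation for 5 min. α-Tubulin loading control came from the same sample in separate capillaries. Peak areas were quantified. Mean of 3–6 biological replicates ±S.E.M.; t test.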

Caco-2 cells [4] = assay: Transepithelial Electrical Resistance; format: cell-based, human; conditions: 1 mM apical pretreatment 14 days, n=36; for average TEER value after pretreatment: untreated 1149±23
How it was run: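 Caco-2 cells were seeded on transwells at 6×104 cm−2 and exposed apically from day 7 to 1 mM Na-acetate, -propionate, -butyrate, -lactate or mix in FBS-free medium (basal 20% FBS; 0.1% DMSO control). At 21–23 days, after HBSS washes and 30 min equilibration at 37°C, 10% CO2, TEER was measured with a voltohmmeter; t test.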

MCT4 protein = MCT4 protein abundance by ProteinSimple WES in Caco-2 cells; format: cell-based, human; conditions: 1 mM 14 days (mix 0.25 mM each), vs control
[5] = 1 mM 14 days, vs untreated, n=6, P<.01
[6] = 1 mM 14 days, vs untreated, n=6, P<.001

In the case of `COc1cc(/C=C/C(=O)O)ccc1O` [FA, ferulic acid], the “FA transported to the basal compartment” value (Caco-2 cells [1]; untreated cells, 500 μM FA (1 μmol) apical, 1 h) is reported as 1.73 ± 0.17 nmol/min and the “FA transported to basal compartment, share of added FA” value (Caco-2 cells [1]; untreated cells, after 1 h) is reported as 10.4%.

In the case of `COc1ccc([C@@H]2CC(=O)c3c(O)cc(O)cc3O2)cc1O` [HT, hesperetin], the “HT transported unchanged to the basolateral compartment” value (Caco-2 cells [2]; cells not treated with SCFA, 20 μM HT (40 nmol) apical, 1 h) is reported as 87 ± 26 pmol/min and the “HT transported to basolateral compartment, share of HT added apically” value (Caco-2 cells [2]; cells not treated with SCFA, after 60 min incubation) is reported as 13%.

`COc1ccc(C2CC(=O)c3c(O)cc(O)cc3O2)cc1OS(=O)(=O)O` (centres unmarked) [HT-3′-sul, hesperetin-3′-O-sulfate] was tested, and the “rate of appearance of HT conjugate in apical compartment” value (“rate … in apical compartment” for short) (Caco-2 cells [2]; untreated cells, 1 h) was 2.8 ± 0.1 pmol/min and the “rate of appearance of HT conjugate in basal compartment” value (“rate … in basal compartment” for short) (Caco-2 cells [2]; untreated cells, 1 h) was 2.53 ± 0.06 pmol/min.

For `COc1ccc([C@@H]2CC(=O)c3c(O)cc(O[C@@H]4O[C@H](C(=O)O)[C@@H](O)[C@H](O)[C@H]4O)cc3O2)cc1O` [HT-7-glu, Hesperetin-7-O-glucuronide], the “conjugate formed (basal + apical) as share of original HT added apically” value (Caco-2 cells [2]; untreated cells, 1 h) was 2.4%, the “rate … in apical compartment” value (Caco-2 cells [2]; untreated cells, 1 h) was 3.87 ± 0.07 pmol/min and the “rate … in basal compartment” value (Caco-2 cells [2]; untreated cells, 1 h) was 12.33 ± 0.57 pmol/min.

For `COc1ccc([C@@H]2CC(=O)c3c(O)cc(OS(=O)(=O)O)cc3O2)cc1O` [HT-7-sul, hesperetin-7-O-sulfate], the “rate … in apical compartment” value (Caco-2 cells [2]; untreated cells, 1 h) was 2.6 ± 0.06 pmol/min and the “rate … in basal compartment” value (Caco-2 cells [2]; untreated cells, 1 h) was 1.9 ± 0.03 pmol/min.

`O=C(O)c1ccccc1O` [SA, salicylic acid, reference compound] was tested, and the “SA transported to the basolateral side, share of original amount added apically” value (Caco-2 cells [3]; 1 mM SA apical, within 30 min) was ~ 10%.

In the case of `CC(=O)[O-].[Na+]` [acetate, Na-acetate], the “effect on HT-3′-sul efflux to the apical direction” value (“effect on HT-3′-sul efflux” below) (Caco-2 cells [2]; 1 mM 14 days, vs untreated) is reported as “lower”, the “decrease of HT-3′-glu 2 formation” value (Caco-2 cells [2]; [5]) is reported as 20% and the “effect on ABCG2 mRNA” value (ABCG2 mRNA) is reported as “unaffected”. For the same compound, the “decrease of MCT1 protein” value (MCT1 protein; n=3, P<.005) was ~ 30%, the “increase of MCT4 mRNA” value (MCT4 (SLC16A3) mRNA) was ~ 20% and the “increase of MCT1 mRNA” value (MCT1 (SLC16A1) mRNA; n=4, P≤.02) was ~ 20%. The “effect on SA transport” value (Caco-2 cells [3]) was “did not affect”, the “decrease of UGT1A protein levels” value (UGT1A protein) was ~ 25% and the “effect on FA transport and metabolism” value (Caco-2 cells [1]; 1 mM 14 days, vs untreated) was “no effect”.

`CCCC(=O)O` [butyrate, Na-butyrate] was tested, and the “effect on ABCG2 protein levels” value (ABCG2 protein; 1 mM 14 days (mix 0.25 mM each)) was “not reflected in protein changes”, the “effect on HT-3′-sul efflux” value (Caco-2 cells [2]; 1 mM 14 days, vs untreated) was “lower” and the “increase of HT-7-glu in basal compartment” value (Caco-2 cells [2]; [5]) was 23%. The “decrease of HT-3′-glu 2 formation” value (Caco-2 cells [2]; [5]) was 30–40%, the “effect on efflux of HT-7-glu to both compartments” value (Caco-2 cells [2]) was “increased” and the “effect on ABCG2 mRNA” value (ABCG2 mRNA) was “decreased”. For the same compound, the “increase of MCT1 protein” value (MCT1 protein; n=3, P=.01) was ~ 40%, the “effect on MCT4 mRNA” value (MCT4 (SLC16A3) mRNA; 1 mM 14 days) was “not affected” and the “decrease of MCT1 mRNA” value (MCT1 (SLC16A1) mRNA) was ~ 30%. The “average TEER value after pretreatment” value (Caco-2 cells [4]) was 1066±31 Ω cm^2, the “decrease of average TEER values” (Caco-2 cells [4]; vs untreated cells) was 7% and the “increase of SA in the basolateral compartment” value (Caco-2 cells [3]) was 32%. The “effect on MCT4 protein levels” value (MCT4 protein) was “not affected”, the “effect on UGT1A protein” value (UGT1A protein) was “did not affect” and the “effect on transepithelial transport of FA (apical to basolateral)” value (Caco-2 cells [1]; 1 mM 14 days) was “strongly enhanced”. For the same compound, the “effect on FA-sul in apical compartment” value (Caco-2 cells [1]; 1 mM 14 days, vs untreated) was “lower” and the “increase of FA-glu in basal compartment” value (Caco-2 cells [1]; 1 mM 14 days, vs untreated) was ~ 40%.

`CC(O)C(=O)[O-].[Na+]` (centres unmarked) [lactate, Na-lactate] was tested, and the “decrease of ABCG2 protein levels” value (ABCG2 protein) was ~ 50%, the “decrease of all HT phase II conjugates in apical compartment” value (Caco-2 cells [2]; 1 mM 14 days, vs untreated) was 13–40% and the “effect on HT-3′-sul efflux” value (Caco-2 cells [2]; 1 mM 14 days, vs untreated) was “lower”. For the same compound, the “effect on HT-3′-glu 1 in basolateral side” value (Caco-2 cells [2]; [5]) was “substantially decreased”, the “effect on HT-3′-glu 2 in basolateral side” value (Caco-2 cells [2]; [5]) was “substantially decreased” and the “decrease of ABCG2 mRNA” value (ABCG2 mRNA) was 20–30%. The “decrease of MCT4 mRNA” value (MCT4 (SLC16A3) mRNA; 1 mM 14 days, P<.001) was 20–30%, the “decrease of MCT1 mRNA” value (MCT1 (SLC16A1) mRNA) was 20–30% and the “average TEER value after pretreatment” value (Caco-2 cells [4]) was 1232±25 Ω cm^2. The “increase of TEER (resistance)” value (Caco-2 cells [4]; vs untreated cells) was 7%, the “effect on SA transport” value (Caco-2 cells [3]) was “did not affect” and the “decrease of UGT1A protein levels” value (UGT1A protein) was ~ 30%. The “effect on FA-sul in basolateral compartment” value (Caco-2 cells [1]; 1 mM 14 days, vs untreated) was “substantially decreased” and the “effect on FA-sul in apical compartment” value (Caco-2 cells [1]; 1 mM 14 days, vs untreated) was “substantially decreased”.

`CCC(=O)[O-].[Na+]` [propionate, Na-propionate] was tested, and the “decrease of ABCG2 protein levels” value (ABCG2 protein) was ~ 40%, the “effect on HT-3′-sul basolateral transport” value (Caco-2 cells [2]; 1 mM 14 days, vs untreated) was “stimulated” and the “effect on HT-7-sul basolateral transport” value (Caco-2 cells [2]; 1 mM 14 days, vs untreated) was “stimulated”. For the same compound, the “increase of HT-3′-glu 1 in basolateral side” value (Caco-2 cells [2]; [5]) was 34%, the “increase of HT-7-glu in basal compartment” value (Caco-2 cells [2]; [5]) was 42% and the “effect on efflux of HT-7-glu to both compartments” value (Caco-2 cells [2]) was “increased”. For the same compound, the “decrease of ABCG2 mRNA” value (ABCG2 mRNA) was ~ 18%, the “effect on MCT1 protein levels” value (MCT1 protein) was “without significant effects” and the “increase of MCT4 mRNA” value (MCT4 (SLC16A3) mRNA) was ~ 29%. For the same compound, the “effect on MCT1 gene expression” value (MCT1 (SLC16A1) mRNA) was “unchanged”, the “increase of SA in the basolateral compartment” value (Caco-2 cells [3]) was 21% and the “effect on MCT4 protein levels” value (MCT4 protein) was “without significant effects”. The “effect on UGT1A protein” value (UGT1A protein) was “did not affect”, the “effect on FA-sul in basolateral compartment” value (Caco-2 cells [1]; 1 mM 14 days, vs untreated) was “favored over efflux to the apical compartment” and the “increase of FA-glu in apical compartment” value (Caco-2 cells [1]; 1 mM 14 days, vs untreated) was 72%. The “effect on transepithelial transport of FA (apical to basolateral)” value (Caco-2 cells [1]; 1 mM 14 days) was “strongly enhanced”, the “higher concentration of DHFA in apical compartment” value (Caco-2 cells [1]; [6]) was 4.1 fold and the “higher concentration of DHFA in basal compartment” value (Caco-2 cells [1]; [6]) was 3.4 fold. For the same compound, the “increase of FA-glu in basal compartment” value (Caco-2 cells [1]; 1 mM 14 days, vs untreated) was 83%.
